The values that follow come from ChEMBL document CHEMBL1122650, “Synthesis and central nervous system properties of 2-[(alkoxycarbonyl)amino]-4(5)-phenyl-2-imidazolines” (J Med Chem, 1984).

Activity calls are given as the source filed them. The calls are words filed in the database; no cut-off is given here.

Data set [1] is filed under the species Mus musculus. The data set can be described thus: Compound was evaluated for maximal electroshock antagonism (MES) against mice. It is filed as functional. In outline: (§1)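 Male HLa (ICR) BR mice, groups of eight to ten, dosed ip (aqueous solution) 15 min before transcorneal electroshock (50 mA, 0.2 s). End point: abolition of tonic hind-limb extension; quantal ED50 by Litchfield-Wilcoxon.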

The nature of data set [2]: Lethal dose in mouse, in groups of ten. In kind it is toxicity, organism-based. Conditions: in vivo.
The species entered for data set [3] is Mus musculus. The data set can be described thus: Mouse behavior activity was determined; Dwk= Depressant Weak. In kind it is functional, organism-based. The method, boiled down: (§2)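 Male Simonsen (ICR) fBR mice, 18-24 g, groups of three, given 3, 10, 30, 100, 300 or 1000 mg/kg ip as aqueous solution and observed for behavioral profile; deaths followed up to 7 days.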

Data set [4] is described as follows: HPLC capacity factor (k'). It is filed as ADME.
Data set [5] is filed under the species Mus musculus. Briefly: Righting ability was determined in mice before rapid rolling (unaroused). It is filed as functional. The method, boiled down:
(§3)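 Male Simonsen (ICR) fBR mice, 18-24 g, groups of ten, dosed with aqueous compound. Righting ability checked before (unaroused) and after (aroused) rapid rolling in the hand; ED50 by Litchfield-Wilcoxon method.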

Data set [6] relates to Mus musculus. The data set can be described thus: Compound was evaluated in vivo for reserpine hypothermia after oral administration in mouse. Minimum active dose was reported; rigidity was potentiated by compound. It is filed as functional, organism-based. The method, boiled down:
(§4)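 Male HLa (ICR) BR mice, 18-24 g, in groups of eight; reserpine 5 mg/kg ip given 2 h before oral test compound as aqueous solution. Rectal temperature taken hourly; 1-4-h hypothermia assessed by analysis of variance.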

The species named for data set [7] is Mus musculus. The data set can be described thus: Mouse behavior activity was determined; S-D=Stimulant-Depressant. In kind it is functional, organism-based. The method, boiled down:
as §2

For data set [8], the species on record is Mus musculus. The data set can be described thus: Evaluated for antagonism of reserpine induced hypothermia. It is filed as functional. In outline:
as §4

For data set [9], the species on record is Mus musculus. The data set can be described thus: Compound was evaluated for maximal electroshock antagonism (MES) against mice; Inactive. It is filed as functional, organism-based. In outline:
as §1
On the technique in general: Protection in the maximal electroshock model is a classic sign of anticonvulsant action.

For data set [10], the species on record is Mus musculus. The data set can be described thus: Mouse behavior activity was determined; Inactive. It is filed as functional, organism-based. In outline: as §2
For data set [11], the species on record is Mus musculus. The data set can be described thus: Mouse behavior activity was determined; Dwk= Depressant Weak. In kind it is functional, organism-based. In outline: as §2
For data set [12], the species on record is Mus musculus. Briefly: Compound was evaluated for maximal electroshock antagonism (MES) against mice; Inactive. It is filed as functional, organism-based. The method, boiled down:
as §1

Data set [13] concerns Mus musculus. Briefly: Compound was evaluated in vivo for reserpine hypothermia after oral administration in mouse. It is filed as functional. In outline: as §4
The species named for data set [14] is Mus musculus. Briefly: Mouse behavior activity was determined; D=Depressant. In kind it is functional, organism-based. In outline: as §2
Data set [15] is filed under the species Mus musculus. Briefly: Evaluated for antagonism of reserpine induced hypothermia;I= Inactive. It is filed as functional, organism-based. The method, boiled down: as §4
The species entered for data set [16] is Mus musculus. Briefly: Mouse behavior activity was determined; Dwk=Depressant Weak. It is filed as functional, organism-based. In outline:
as §2

Data set [17] has as its system Mus musculus. The data set can be described thus: Compound was evaluated in vivo for reserpine hypothermia after oral administration in mouse. Minimum active dose was reported; Inactive. In kind it is functional, organism-based. The method, boiled down:
as §4

The species named for data set [18] is Rattus norvegicus. The data set can be described thus: Inhibition of the NE [3H]Norepinephrine uptake by rat brain slices In vitro. It is filed as functional.
In data set [19] the test system is Mus musculus. The data set can be described thus: Reserpine hypothermia antagonism in mouse administered perorally with 5 mg/kg of reserpine 2 hour prior to test compound administration. To be noted: route oral. In kind it is functional.
The species named for data set [20] is Rattus norvegicus. Briefly: Inhibition of the 5-HT [14C]5-HT uptake by rat brain slices In vitro. It is filed as functional. The method, boiled down:
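Rat cerebral cortex slices, 5 mg tissue per mL Krebs-Henseleit buffer, incubated at 37 °C with [3H]NE or [14C]5-HT; blanks at 4 °C, undosed controls. Stopped after 20 min by filtration; slice radioactivity counted; IC50 from linear regression of uptake inhibition.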

The species entered for data set [21] is Mus musculus. Briefly: Inhibition of radioactive NE [3H]norepinephrine uptake into mouse heart. It is filed as functional. In outline:
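Mice dosed ip (aqueous solution) before iv [3H]NE; hearts removed 3 h after label, washed, weighed, dissolved in Protosol and counted as dpm per mg tissue. Dose-response from linear regression.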

For data set [22], the species on record is Mus musculus. The data set can be described thus: Mouse behavior activity was determined;D= Depressant. It is filed as functional, organism-based. In outline:
as §2

The species entered for data set [23] is Mus musculus. The data set can be described thus: Compound was evaluated for antagonism of reserpine induced hypothermia. It is filed as functional. In outline:
as §4

The species named for data set [24] is Mus musculus. The data set can be described thus: Righting ability was determined in mice […] rapid rolling (aroused). It is filed as functional. The method, boiled down:
as §3

For the molecule `COC(=O)NC1=NC(c2cccc(Br)c2)CN1` (centres undefined), the ED50 in [1] was ~68 mg/kg. In data set [2], this molecule had an LD50 of 300 mg/kg. In data set [3], the Mouse behavior activity result was “Depressant - weak”. In addition, the “Log k'” value in [4] is recorded as 0.5.

As to `CCOC(=O)NC1=NC(c2ccccc2)CN1C` (centres undefined), in data set [1], the ED50 stood at 78 mg/kg. The molecule further had a Loss of righting reflex in data set [5] of 100 mg/kg. For the same molecule, in [2], the LD50 was determined as 200 mg/kg. Further, in data set [6], the P result is reported as “rigidity was potentiated by compound”. In data set [7], the Mouse behavior activity result was “Stimulant-Depressant”. Besides, in data set [4], the “Log k'” value worked out at 0.41. The HYPO in data set [8] was <0.5 mg/kg.

For `CCOC(=O)NC1=NC(c2ccc(CO)cc2)CN1C` (centres undefined), the ED50 result in [9] was “inactive”. In data set [2], the LD50 was found to be 500 mg/kg. In data set [10], the Mouse behavior activity entry is “inactive”. Moreover, the “Log k'” value in data set [4] is recorded as -0.29.

`COC(=O)NC1=NC(c2ccc(C)cc2)CN1` (centres undefined): the LD50 in data set [2] is > 1000 mg/kg. For the same molecule, the Mouse behavior activity entry in [11] is given as “Depressant - weak”. Moreover, in data set [4], the “Log k'” value is recorded as 0.3. Also, the ED50 result in data set [12] is “inactive”. Also, in [8], the HYPO is >20 mg/kg.

Regarding `COC(=O)NC1=NCC(c2cccc(Cl)c2)N1C` (centres undefined), in data set [1], the median effective dose (ED50) is 31 mg/kg. The same molecule registered an LD50 in [2] of 200 mg/kg. Moreover, in data set [3], the Mouse behavior activity entry is “Depressant - weak”. Further, in [4], the “Log k'” value is listed as 0.86. The HYPO in data set [8] is <0.5 mg/kg.

Regarding `COC(=O)NC1=NC(c2cccc(F)c2)CN1` (centres undefined), the ED50 was 70 mg/kg in data set [1] and 36 mg/kg in data set [13]. Also, the LD50 in data set [2] was 200 mg/kg. In data set [14], the Mouse behavior activity entry is given as “Depressant”. Also, the “Log k'” value in [4] is listed as -0.1.

In the case of `CCCCCCc1ccc(C2CN=C(NC(=O)OC)N2)cc1` (centres undefined), the HYPO entry in data set [15] was “inactive”. Also, the LD50 in data set [2] amounted to 200 mg/kg. The Mouse behavior activity entry in data set [16] is “Depressant - weak”. Besides, in data set [4], the “Log k'” value turned out to be 2.28. The ED50 result in [12] was “inactive”.

In the case of `COC(=O)NC1=NC(c2ccc(SC)cc2)CN1C` (centres undefined), the HYPO result in [15] is “inactive”. The molecule further displayed an ED50 in [1] of 100 mg/kg. For the same molecule, in data set [4], the “Log k'” value amounted to 0.61. The ED50 result in data set [17] is “inactive”.

`NC1=NC(c2ccccc2)CN1` (centres undefined): the ED50 entry in data set [9] is “inactive”. Moreover, the LD50 in data set [2] came to 300 mg/kg. Moreover, in data set [7], the Mouse behavior activity result is given as “Stimulant-Depressant”. Moreover, the IC50 in data set [18] turned out to be 0.1 µM; in [20], 31 µM. The Reserpine hypothermia in data set [19] was < 10 mg/kg. Further, in data set [4], the “Log k'” value is -3.74. Besides, the ED50 in data set [21] was 0.3 mg/kg.

Consider `CCOC(=O)NC1=NC(c2cccc(Cl)c2)CN1C` (centres undefined), for which, in data set [1], the 50% effective dose (ED50) came out at 74 mg/kg. Besides, in [22], the Mouse behavior activity result was “Depressant”. This molecule also displayed a Loss of righting reflex in data set [5] of 70 mg/kg. The HYPO in data set [23] is <0.5 mg/kg. Further, in data set [2], the LD50 was determined as 300 mg/kg. In addition, the “Log k'” value in [4] was determined as 0.78.

Molecule `COC(=O)NC1=NC(c2ccccc2)CN1C` (centres undefined) displayed an ED50 in data set [1] of 107 mg/kg. In addition, the LD50 in [2] was determined as 200 mg/kg. The P result in data set [6] is “rigidity was potentiated by compound”. Also, in data set [7], the Mouse behavior activity result was “Stimulant-Depressant”. Further, the “Log k'” value in data set [4] is reported as 0.06.

Regarding `CCOC(=O)NC1=NC(c2ccccc2Cl)CN1C` (centres undefined), the ED50 in [1] turned out to be 28 mg/kg; in data set [21] it was 34 mg/kg. In addition, the Mouse behavior activity result in data set [22] is recorded as “Depressant”. For the same molecule, the figures for the Loss of righting reflex in data set [5] and in [24] were 30 mg/kg and 64 mg/kg, respectively. Moreover, the LD50 in [2] stood at 200 mg/kg. The 50% inhibitory concentration (IC50) in data set [18] is 30 µM; in data set [20], 150 µM. In data set [19], this molecule came in with a Reserpine hypothermia of 0.15 mg/kg. The “Log k'” value in [4] worked out at 0.82. Moreover, the HYPO in data set [8] is <0.5 mg/kg.

With `COC(=O)NC1=NC(c2cc(Br)ccc2Br)CN1C` (centres undefined), it took a dose of 45 mg/kg to reach the 50% effect level in data set [1] (ED50). The same molecule showed an LD50 in data set [2] of 500 mg/kg. For the same molecule, the Mouse behavior activity result in [3] is “Depressant - weak”. In data set [4], the “Log k'” value was found to be 0.98. Further, the HYPO in data set [8] was <0.5 mg/kg.

For orientation: ED50 means the dose that gives a 50% effect, or the effect in half of the subjects. Usually LD50 stands for the dose at which mortality reaches 50%. A higher LD50 goes with lower toxicity. Broadly, the IC50 is the concentration at which inhibition is half-maximal. The low end stands for greater potency in that assay, the high end for weaker potency in that assay.
